In brackets after ≈: the same amount, converted by molar mass.
Assays:
Format in all cases: functional
[1] = tested on: Candida albicans; assay: Antifungal activity against Candida albicans ATCC 90028 after 24 hrs by two-fold broth microdilution method; conditions: ATCC 90028, 24 h
Summary of the method: (§1)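 Strains subcultured one day before testing; colonies suspended in sterile water and adjusted to 0.5 McFarland (1.5 × 10^8 cfu/ml). Two-fold dilutions in MHB (medium pH 7.4 ± 0.1), final 200 to 0.39 µg/ml. Incubated 37 ± 1 °C for 24 h, then resazurin (0.4 mg/ml) added for a further 5 h. MIC read by colour: blue = no growth, pink = growth.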

[2] = tested on: Candida albicans; assay: Antifungal activity against Candida albicans clinical isolate after 24 hrs by two-fold broth microdilution method; summary of the method: as §1
[3] = tested on: Cryptococcus neoformans; assay: Antifungal activity against […] clinical isolate after 24 hrs by two-fold broth microdilution method; summary of the method: as §1
[4] = tested on: Escherichia coli; assay: Antibacterial activity against Escherichia coli ATCC 35218 after 24 hrs by two-fold broth microdilution method; conditions: ATCC 35218, 24 h; summary of the method: as §1
[5] = tested on: Staphylococcus aureus; assay: Antibacterial activity against Staphylococcus aureus ATCC 25923 after 24 hrs by two-fold broth microdilution method; conditions: ATCC 25923, 24 h; summary of the method: as §1
[6] = tested on: Pseudomonas aeruginosa; assay: Antibacterial activity against Pseudomonas aeruginosa ATCC 27853 after 24 hrs by two-fold broth microdilution method; conditions: ATCC 27853, 24 h; summary of the method: as §1
[7] = tested on: Cryptococcus neoformans; assay: Antifungal activity against […] ATCC 66031 after 24 hrs by two-fold broth microdilution method; conditions: ATCC 66031, 24 h; summary of the method: as §1
[8] = tested on: Aspergillus niger; assay: Antifungal activity against Aspergillus niger ATCC 16404 after 24 hrs by two-fold broth microdilution method; conditions: ATCC 16404, 24 h; summary of the method: as §1
[9] = tested on: Bacillus subtilis; assay: Antibacterial activity against Bacillus subtilis ATCC 6051 after 24 hrs by two-fold broth microdilution method; conditions: ATCC 6051, 24 h; summary of the method: as §1

| Structure (SMILES) | MIC [1] [µg/mL] | MIC [2] [µg/mL] | MIC [3] [µg/mL] | MIC [4] [µg/mL] | MIC [5] [µg/mL] | MIC [6] [µg/mL] | MIC [7] [µg/mL] | MIC [8] [µg/mL] | MIC [9] [µg/mL] |
| --- | --- | --- | --- | --- | --- | --- | --- | --- | --- |
| Clc1ccc(-c2nn3c(/C=N/C4CC4)c(-c4ccc(Br)cc4)nc3s2)cc1 | 25 (≈ 54.6 µM) | 50 (≈ 109 µM) | 200 (≈ 437 µM) | 200 (≈ 437 µM) | 200 (≈ 437 µM) | 50 (≈ 109 µM) | 100 (≈ 218 µM) | 100 (≈ 218 µM) | 200 (≈ 437 µM) |
| Cc1ccc(C(=O)/C=C/c2c(-c3ccc(Br)cc3)nc3sc(-c4ccccc4)nn23)cc1 | 25 (≈ 50 µM) | > 200 | 100 (≈ 200 µM) | > 200 | > 200 | > 200 | 25 (≈ 50 µM) | > 200 | > 200 |
| Clc1ccccc1-c1nn2c(/C=N/C3CC3)c(-c3ccc(Br)cc3)nc2s1 | 25 (≈ 54.6 µM) | 50 (≈ 109 µM) | > 200 | 200 (≈ 437 µM) | 200 (≈ 437 µM) | 50 (≈ 109 µM) | 100 (≈ 218 µM) | 100 (≈ 218 µM) | 200 (≈ 437 µM) |
| Brc1ccc(-c2nc3sc(-c4ccc(I)cc4)nn3c2/C=N/C2CCCCC2)cc1 | 25 (≈ 42.3 µM) | 50 (≈ 84.6 µM) | > 200 | 200 (≈ 338 µM) | 200 (≈ 338 µM) | 50 (≈ 84.6 µM) | 100 (≈ 169 µM) | 100 (≈ 169 µM) | 200 (≈ 338 µM) |
| Clc1ccccc1-c1nn2c(/C=N/C3CCCCC3)c(-c3ccc(Br)cc3)nc2s1 | 12.5 (≈ 25 µM) | 25 (≈ 50 µM) | > 200 | 200 (≈ 400 µM) | 200 (≈ 400 µM) | 50 (≈ 100 µM) | 100 (≈ 200 µM) | 100 (≈ 200 µM) | 200 (≈ 400 µM) |
| O=C(/C=C/c1c(-c2ccc(Br)cc2)nc2sc(-c3ccccc3Br)nn12)c1cccs1 | > 200 | > 200 | 12.5 (≈ 21.9 µM) | > 200 | > 200 | > 200 | 3.12 (≈ 5.47 µM) | > 200 | > 200 |
| O=C(/C=C/c1c(-c2ccc(Br)cc2)nc2sc(-c3ccc(Cl)cc3)nn12)c1cccs1 | 25 (≈ 47.5 µM) | > 200 | 12.5 (≈ 23.7 µM) | > 200 | > 200 | > 200 | 12.5 (≈ 23.7 µM) | > 200 | > 200 |
| Cc1ccc(C(=O)/C=C/c2c(-c3ccc(Br)cc3)nc3sc(-c4ccccc4Cl)nn23)cc1 | 50 (≈ 93.5 µM) | > 200 | 100 (≈ 187 µM) | > 200 | 200 (≈ 374 µM) | > 200 | 50 (≈ 93.5 µM) | > 200 | > 200 |
| COc1ccc(-c2nn3c(/C=N/C4CC4)c(-c4ccc(Br)cc4)nc3s2)cc1 | 25 (≈ 55.1 µM) | 50 (≈ 110 µM) | > 200 | 200 (≈ 441 µM) | 200 (≈ 441 µM) | 25 (≈ 55.1 µM) | 100 (≈ 221 µM) | 100 (≈ 221 µM) | 200 (≈ 441 µM) |
| COc1ccc(-c2nn3c(/C=C/C(=O)c4cccs4)c(-c4ccc(Br)cc4)nc3s2)cc1 | 100 (≈ 191 µM) | > 200 | 200 (≈ 383 µM) | > 200 | > 200 | > 200 | 25 (≈ 47.9 µM) | > 200 | > 200 |
| Brc1ccc(-c2nc3sc(-c4ccccc4Br)nn3c2/C=N/C2CCCCC2)cc1 | 50 (≈ 91.9 µM) | 50 (≈ 91.9 µM) | 200 (≈ 367 µM) | 200 (≈ 367 µM) | 200 (≈ 367 µM) | 50 (≈ 91.9 µM) | 100 (≈ 184 µM) | 50 (≈ 91.9 µM) | 200 (≈ 367 µM) |
| O=C(/C=C/c1c(-c2ccc(Br)cc2)nc2sc(-c3ccccc3)nn12)c1cccs1 | 200 (≈ 406 µM) | > 200 | 6.25 (≈ 12.7 µM) | > 200 | > 200 | > 200 | 6.25 (≈ 12.7 µM) | > 200 | > 200 |
| COc1ccc(-c2nn3c(/C=C/C(=O)c4ccccc4)c(-c4ccc(Br)cc4)nc3s2)cc1 | 50 (≈ 96.8 µM) | > 200 | 12.5 (≈ 24.2 µM) | 200 (≈ 387 µM) | > 200 | > 200 | 3.12 (≈ 6.05 µM) | > 200 | > 200 |
| Cc1ccc(C(=O)/C=C/c2c(-c3ccc(Br)cc3)nc3sc(-c4ccccc4Br)nn23)cc1 | 200 (≈ 345 µM) | > 200 | 12.5 (≈ 21.6 µM) | > 200 | 100 (≈ 173 µM) | > 200 | 1.56 (≈ 2.69 µM) | > 200 | > 200 |
| O=C(/C=C/c1c(-c2ccc(Br)cc2)nc2sc(-c3ccc(Cl)cc3)nn12)c1ccccc1 | > 200 | > 200 | 12.5 (≈ 24 µM) | > 200 | > 200 | > 200 | 6.25 (≈ 12 µM) | > 200 | > 200 |
| O=C(/C=C/c1c(-c2ccc(Br)cc2)nc2sc(-c3ccccc3Cl)nn12)c1ccccc1 | > 200 | > 200 | 12.5 (≈ 24 µM) | 100 (≈ 192 µM) | > 200 | > 200 | 12.5 (≈ 24 µM) | > 200 | > 200 |
| C[C@@H]1[C@H](O)[C@@H](C)/C=C/C=C/C=C/C=C/C=C/C=C/C=C/[C@H](O[C@@H]2O[C@H](C)[C@@H](O)[C@H](N)[C@@H]2O)C[C@@H]2O[C@](O)(C[C@@H](O)C[C@@H](O)[C@H](O)CC[C@@H](O)C[C@@H](O)CC(=O)O[C@H]1C)C[C@H](O)[C@H]2C(=O)O [AMPHOTERICIN B] | 0.25 (≈ 0.271 µM) | 25 (≈ 27.1 µM) | 1 (≈ 1.08 µM) |  |  |  | 1 (≈ 1.08 µM) | 1.95 (≈ 2.11 µM) |  |
| Brc1ccc(-c2nc3sc(-c4ccccc4)nn3c2/C=N/C2CC2)cc1 | 25 (≈ 59.1 µM) | 50 (≈ 118 µM) | > 200 | 200 (≈ 472 µM) | 200 (≈ 472 µM) | 50 (≈ 118 µM) | 100 (≈ 236 µM) | 100 (≈ 236 µM) | 200 (≈ 472 µM) |
| O=C(/C=C/c1c(-c2ccc(Br)cc2)nc2sc(-c3ccccc3Cl)nn12)c1cccs1 | 50 (≈ 94.9 µM) | > 200 | 200 (≈ 380 µM) | > 200 | > 200 | > 200 | 200 (≈ 380 µM) | > 200 | > 200 |
| Clc1ccc(-c2nn3c(/C=N/C4CCCCC4)c(-c4ccc(Br)cc4)nc3s2)cc1 | 50 (≈ 100 µM) | 50 (≈ 100 µM) | > 200 | 200 (≈ 400 µM) | 200 (≈ 400 µM) | 50 (≈ 100 µM) | 100 (≈ 200 µM) | 100 (≈ 200 µM) | 200 (≈ 400 µM) |
| O=C(/C=C/c1c(-c2ccc(Br)cc2)nc2sc(-c3ccccc3)nn12)c1ccccc1 | > 200 | > 200 | 200 (≈ 411 µM) | > 200 | > 200 | > 200 | 25 (≈ 51.4 µM) | > 200 | > 200 |
| CC1(C)S[C@@H]2[C@H](NC(=O)[C@H](N)c3ccc(O)cc3)C(=O)N2[C@H]1C(=O)O [AMOXICILLIN] |  |  |  | < 0.39 | < 0.39 | < 0.39 |  |  | < 0.39 |

Source: ChEMBL document CHEMBL3414553, “Novel imidazo[2,1-b]-1,3,4-thiadiazoles as promising antifungal agents against clinical isolate of Cryptococcus neoformans” (2015)
